Screening results (PubChem BioAssay)
S100A4 MyoIIA: inhibitors of S100A4-myosin IIA peptide binding, primary screen, biochemical, fluorescence polarization, TAMRA-MyoIIA peptide. AID 652163, 2013. 0.14% of 360,000 active. inhibition, % at 10.7 µM;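 active = mean inhibition of at least 70% across replicates, with every replicate also reaching that level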
Target sequence (P26447 whole entry, looked up): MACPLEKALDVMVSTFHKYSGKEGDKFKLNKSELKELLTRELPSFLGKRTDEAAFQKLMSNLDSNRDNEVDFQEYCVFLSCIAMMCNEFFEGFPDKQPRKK
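Material: S100A4 monomer (human). Medium: Calcium-containing HEPES buffer, pH 7.2. Probe or stimulus: labelled myosin peptide probe, 5 nM. Compound dosing: one concentration per compound. Timing: polarization read 5 min after assay mix addition, stable 5–60 min. Benchmarks: DMSO as neutral control, TFP as positive control.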
FGF22 binding: binders of human FGF22 protein, primary screen, FGF22 synaptogenesis inhibitor project, biophysical, thermal shift, single point; recombinant FGF22 thermal shift, SYPRO orange fluorescence; percent of sucrose octasulfate shift, DMSO zero; activity (Tm shift, normalised), % at 9.99 µM; 1.5% of 340,000 active;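 active = mean Tm shift, scaled 0 neutral to 100 positive control, at about 1.3% or above, every replicate too, limit read from the data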
Target sequence (Q9HCT0 whole entry, looked up): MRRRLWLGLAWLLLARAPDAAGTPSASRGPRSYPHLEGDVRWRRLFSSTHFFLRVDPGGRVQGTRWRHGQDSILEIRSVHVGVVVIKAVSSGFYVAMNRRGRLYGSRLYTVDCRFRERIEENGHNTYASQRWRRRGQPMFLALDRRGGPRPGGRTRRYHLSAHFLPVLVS
dFosB activator: activators of delta FosB homodimer, primary screen, biochemical, fluorescence polarization, TAMRA-CDK5 oligo, single point | purified delta FosB; percent of positive-control signal above neutral wells | Protein FosB (Mus musculus), P13346 | AID 493131, 2011 | 0.99% of 340,000 active | activation, % at 25 µM;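 active = mean activation above about 17%, with every replicate also reaching it, limit read from the data, passing the limit was not always enough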
Target sequence (P13346 whole entry, looked up): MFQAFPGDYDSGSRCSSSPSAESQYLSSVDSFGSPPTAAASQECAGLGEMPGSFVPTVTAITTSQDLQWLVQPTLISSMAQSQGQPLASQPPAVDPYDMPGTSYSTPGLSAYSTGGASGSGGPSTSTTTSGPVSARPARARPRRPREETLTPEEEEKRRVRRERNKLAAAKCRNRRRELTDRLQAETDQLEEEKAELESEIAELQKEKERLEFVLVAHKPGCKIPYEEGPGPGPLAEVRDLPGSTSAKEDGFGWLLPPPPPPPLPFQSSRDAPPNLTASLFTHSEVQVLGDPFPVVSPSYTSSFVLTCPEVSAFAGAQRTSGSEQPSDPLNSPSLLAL
F508del corr: F508del CFTR correction, initial screen, CFBE line, single point; CFBE cells, YFP halide quenching; stimulated with forskolin plus potentiator P3; % fluorescence drop versus neutral controls; activity (quench increase), % at 7.58 µM; 0.36% of 350,000 active; AID 720511, 2013;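 active = mean added fluorescence quench of at least 8% versus neutral control, with both replicates also reaching 8%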;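 also: cells transiently co-express mutant CFTR-F508del with the halide-sensitive YFP; corrector assay measuring rescue of mutant channel to the surface after 24 h compound exposure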
Each line names hits and unclear results; the compound was inactive in the other large screens; ! = a repeat was not active. Compounds with a hit are over-represented: about 2.2% of the library has one in this group of screens.

CCOC(=O)C1=C(N)OC2=C(C(=O)CC(C)(C)C2)C1c1ccc(C)s1 (configuration not stated)	FGF22 binding 44
C[C@@H]1CCCCO[C@@H](CN(C)S(=O)(=O)c2ccccc2)[C@@H](C)CN([C@H](C)CO)C(=O)c2cc(NS(=O)(=O)c3ccc(F)cc3)ccc2O1	FGF22 binding 1.3! (no result: dFosB activator)
O=C(C[C@H]1CC[C@@H]2[C@H](COC[C@H](O)CN2Cc2ccc(Oc3ccccc3)cc2)O1)N1CCc2ccccc2C1	F508del corr 11.1 (no result: dFosB activator)
CCNC(=O)C1(C)CCCN(C(=O)c2cc3ccccc3s2)C1 (configuration not stated)	none (no result: dFosB activator)
CCCCCN(C(=O)NC(=O)Nc1ccc(C)cc1C)S(C)(=O)=O	FGF22 binding 43
O=C(NCC(=O)N1CCN(c2ncccn2)CC1)c1ccc(F)cc1	none
Cc1[nH]c2c(ccc3cccnc32)c1C	none
Cc1cccc(NC(=O)[C@H](Cc2c[nH]c3ccccc23)NC(=O)[C@@H]2Cc3ccccc3CN2)c1	dFosB activator 22
CCCNc1ccc(C(=O)OCC)cc1[N+](=O)[O-]	none
COc1cc(Nc2c3ccccc3nc3ccccc23)cc(OC)c1OC	dFosB activator 44
CSc1cccc(NC(=O)C2CCN(S(=O)(=O)c3ccc4c(c3)NC(=O)CO4)CC2)c1	S100A4 MyoIIA 85.8
CC1CN(C2=Nc3cccc4cccc2c34)CC(C)O1 (configuration not stated)	none
CCn1nc(C)c(CCC(=O)O)c1C	FGF22 binding 43
Cc1[nH]c2ccccc2c1/C=N/NC(=O)c1cccc(S(=O)(=O)Nc2cccc(C(F)(F)F)c2)c1	FGF22 binding 43
Cc1cccc(C)c1NC(=O)Cn1nc(C)n2cccc2c1=O	none
Cc1ccc(S(=O)(=O)NCC[C@@H]2CC[C@@H](NC(=O)Nc3cccc(F)c3)[C@@H](CO)O2)cc1	none (no result: dFosB activator)
Cc1ccc(/C=C/C(=O)O)cc1S(=O)(=O)N1CCc2ccccc2C1	FGF22 binding 43
CC=Cc1ccc2n(c1=O)C[C@@H]1[C@@H](CO)[C@H](C(=O)Nc3ccc(-c4ccccc4)cc3)N(C)[C@H]21 (mixture of isomers)	none (no result: dFosB activator, F508del corr)
COC(C(=O)C(O)C(C)O)C1Cc2cc3cc(OC4CC(OC5CC(O)C(O)C(C)O5)C(O)C(C)O4)c(C)c(O)c3c(O)c2C(=O)C1OC1CC(OC2CC(OC3CC(O)C(OC)C(C)O3)C(O)C(C)O2)C(O)C(C)O1 (configuration not stated)	F508del corr 13
C[C@@H]1CCCCO[C@@H](CN(C)C(=O)C2CCCCC2)[C@@H](C)CN([C@H](C)CO)C(=O)c2cc(NC(=O)CCCCCC(=O)Nc3ccccc3N)ccc2O1	S100A4 MyoIIA 103 (no result: dFosB activator)
Nc1ccc(NC(=O)c2ccco2)c(Cl)c1	FGF22 binding 44
O=C(Nc1nc(-c2ccc(Cl)s2)cs1)c1ccco1	none
C[C@H](NC(=O)C[C@H]1C[C@@H]2c3cc(NC(=O)CN(C)C)ccc3O[C@@H]2[C@H](CO)O1)c1ccccc1	S100A4 MyoIIA 108 (no result: dFosB activator)
COc1cc(-c2cc(-c3ccc(F)cc3)nc(N)c2C#N)ccc1O	FGF22 binding 43.1
Cn1c(SCC(=O)N/N=C/c2ccco2)nc2ccccc21	FGF22 binding 43.4
CCCCCOc1ccc(Br)cc1CSC(=N)N	FGF22 binding 44
Nc1nc(N)c(-c2cccc(C(F)(F)F)c2)c(Cc2cccc(C(F)(F)F)c2)n1	dFosB activator 16
CCN(CC)c1ccc(-c2sc(Nc3ccccc3)n[n+]2-c2ccc(F)cc2)cc1	dFosB activator 27.6
O=C(Nc1cc(Br)c(O)c(Br)c1)c1cccc(NC(=O)c2ccco2)c1	none
COc1ccc2c3c(n(C)c2c1)[C@H](CO)N(C(=O)NC(C)C)CC31CN(C(C)=O)C1	none (no result: S100A4 MyoIIA, dFosB activator)
O=c1nc2cccc3c2=c(/c1=C(\O)c1ccccc1)c1ccccc1c3=O	FGF22 binding 43.8
CCOc1c2ccc(C(=O)NCc3cc(C(F)(F)F)cc(C(F)(F)F)c3)cc2nn1CCOC	none
COc1ccc(NC(=S)NNC(=O)CNc2ccc(Cl)cc2)cc1	FGF22 binding 1.4
C[C@H]1CN([C@@H](C)CO)C(=O)c2cc(NC(=O)Cc3ccccc3)ccc2O[C@@H]1CN(C)C(=O)Nc1ccccc1	none (no result: dFosB activator)
c1ccc(-c2csc(NC3=NCCCCC3)n2)cc1	F508del corr 11
O=C(O)C1CN(c2nc(Cl)ccc2[N+](=O)[O-])C1	none
CNC(=O)C[C@@H]1CC[C@H]2[C@@H](COc3ccc(NC(=O)Nc4ccc(C)cc4)cc3C(=O)N2C)O1	none (no result: dFosB activator)
O=C(NCc1ccccc1)c1nc(-c2cccs2)no1	FGF22 binding 44
O=C(CNC(=O)Cc1ccccc1)N=Nc1c(O)n(Cc2ccc3c(c2)OCO3)c2ccccc12	dFosB activator 20
Cc1cccc(OCC(=O)N2CCN(S(C)(=O)=O)CC2)c1	FGF22 binding 43.1
CN(C)c1ccc(C=c2c3cc(O)ccc3n3c2cc(-c2ccccc2)[n+]3C)cc1	S100A4 MyoIIA 79, dFosB activator 82
COc1ccc(C)cc1NC(=O)CNC(c1ccccc1)c1ccc(C)cc1 (configuration not stated)	F508del corr 13.4
CC=Cc1ccc2n(c1=O)C[C@H]1[C@H](CO)[C@@H](C(=O)NCc3ccccc3)[C@@H]2N1CC (mixture of isomers)	FGF22 binding 1.4 (no result: dFosB activator)
CC(/C=C1\SC(=S)N(CCC(=O)Nc2ccc(O)cc2)C1=O)=C\c1ccccc1	dFosB activator 23.4 (no result: FGF22 binding)
COc1ccc(C(=O)Nc2ccc3c(c2)C(=O)N(C)C[C@@H](OC)[C@@H](C)CN(C)[C@@H](C)CO3)cc1	none (no result: dFosB activator)
CCOC(=O)C1=CN(CC)S(=O)(=O)NC1c1ccc(C(F)(F)F)cc1 (configuration not stated)	none
C=CCN1C(=O)/C(=C/C=C2/N(CC)c3ccc(S(=O)(=O)N(C)C)cc3N2CC)SC1=S	dFosB activator inconclusive, F508del corr 11
Cc1cccc2c1-c1sc(C(=O)Nc3ccccc3N3CCN(C)CC3)cc1CO2	dFosB activator 25.6
S=C(NC1CCCC1)NN1CCOCC1	none (no result: F508del corr)
CC(C)OC(=O)CSc1nc(Cc2cccs2)nc2ccccc12	FGF22 binding 44.2
Nc1nc(N)c(Br)c(Nc2ccc(Cl)c(Cl)c2)n1	none
COc1ccc(N=C2NC(=O)/C(=C\C=C\c3ccccc3)S2)cc1	FGF22 binding 44
CNC(=O)CC1C(=O)N(c2ccc(F)cc2)C(=S)N1NC(=O)c1ccc(Cl)cc1 (configuration not stated)	F508del corr 8.0
Cc1ccc2nc(N(CCCN(C)C)C(=O)c3ccc(S(=O)(=O)N4CCc5ccccc5C4)cc3)sc2c1	none
NS(=O)(=O)c1ccc(CNC(=O)c2ccc(Cl)c(S(=O)(=O)NCc3ccccc3)c2)cc1	none
